Experimental data as given in ChEMBL document CHEMBL4184090, “Discovery of novel jaspine B analogues as autophagy inducer” (Bioorg Med Chem Lett, 2018).
The source made the active and inactive calls. No cut-off for these calls is given here.

Legend:
A549 = experiment: Antiproliferative activity against human A549 cells after 72 hrs by MTT assay; format: functional, cell-based; details: A549, 72 h
Summary of the method: (§1)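 MTT proliferation assay; cells exposed to compounds for 72 h. IC50 is the concentration inhibiting tumor cell proliferation by 50%. Means ± SDs of three independent experiments. 5-Fluorouracil used as positive control.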

MCF7 = experiment: Antiproliferative activity against human MCF7 cells after 72 hrs by MTT assay; format: functional, cell-based; details: MCF7, 72 h; summary of the method: as §1
PC-3 [1] = experiment: Antiproliferative activity against human PC3 cells after 72 hrs by MTT assay; format: functional, cell-based; details: PC-3, 72 h; summary of the method: as §1
B16-F10 = experiment: Antiproliferative activity against mouse B16/F10 cells after 72 hrs by MTT assay; format: functional, cell-based; details: B16-F10, 72 h; summary of the method: as §1
PC-3 [2] = experiment: Induction of apoptosis in human PC3 cells assessed as late apoptotic cells at 3 uM after 48 hrs by Annexin V-FITC/propidium iodide staining-based flow cytometric analysis (reference value: 9.3%); format: functional
PC-3 [3] = experiment: Induction of mitochondrial membrane potential loss in human PC3 cells at 1 uM after 24 hrs by JC-1 staining-based flow cytometric analysis (reference value: 50.5%); format: functional
PC-3 [4] = experiment: Induction of apoptosis in human PC3 cells assessed as viable cells at 2 uM after 48 hrs by Annexin V-FITC/propidium iodide staining-based flow cytometric analysis (reference value: 78.2%); format: functional; details: PC-3, 48 h, read-out: Activity
PC-3 [5] = experiment: Induction of apoptosis in human PC3 cells assessed as early apoptotic cells at 3 uM after 48 hrs by Annexin V-FITC/propidium iodide staining-based flow cytometric analysis (reference value: 12.4%); format: functional
PC-3 [6] = experiment: Induction of mitochondrial membrane potential loss in human PC3 cells at 2 uM after 24 hrs by JC-1 staining-based flow cytometric analysis (reference value: 50.5%); format: functional
PC-3 [7] = experiment: Induction of autophagy in human PC3 cells assessed as increase in beclin-1 expression level by Western blot analysis; format: functional, cell-based
Summary of the method: (§2)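 Western blot of PC-3 lysates for beclin-1, LC3B-I, LC3B-II and P62 after treatment at increasing concentrations.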

PC-3 [8] = experiment: Cytotoxicity against human PC3 cells assessed as reduction in cell viability at 3 uM after 48 hrs by MTT assay relative to control; format: functional
Summary of the method: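 MTT viability read-out in PC-3 cells incubated with a range of concentrations for 48 h; viability expressed relative to untreated control cells.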

PC-3 [9] = experiment: Induction of apoptosis in human PC3 cells assessed as early apoptotic cells at 4 uM after 48 hrs by Annexin V-FITC/propidium iodide staining-based flow cytometric analysis (reference value: 12.4%); format: functional
PC-3 [10] = experiment: Induction of autophagy in human PC3 cells assessed as increase LC3-2 accumulation at 4 uM by confocal microscopic analysis; format: functional, cell-based; details: TDE = time-dependent effect
Summary of the method: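 LC3 immunofluorescence in PC-3 cells imaged by confocal microscopy over time up to 24 h to follow autophagosome formation.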

PC-3 [11] = experiment: Induction of apoptosis in human PC3 cells assessed as viable cells at 1 uM after 48 hrs by Annexin V-FITC/propidium iodide staining-based flow cytometric analysis (reference value: 78.2%); format: functional; details: PC-3, 48 h, read-out: Activity
PC-3 [12] = experiment: Induction of apoptosis in human PC3 cells assessed as necrotic cells at 2 uM after 48 hrs by Annexin V-FITC/propidium iodide staining-based flow cytometric analysis (reference value: 0.1%); format: functional
PC-3 [13] = experiment: Induction of mitochondrial membrane potential loss in human PC3 cells at 4 uM after 24 hrs by JC-1 staining-based flow cytometric analysis (reference value: 50.5%); format: functional
PC-3 [14] = experiment: Induction of morphological changes in human PC3 cells at 3 uM by microscopic analysis; format: functional, cell-based
PC-3 [15] = experiment: Induction of apoptosis in human PC3 cells assessed as late apoptotic cells at 1 uM after 48 hrs by Annexin V-FITC/propidium iodide staining-based flow cytometric analysis (reference value: 9.3%); format: functional
PC-3 [16] = experiment: Induction of apoptosis in human PC3 cells assessed as necrotic cells at 3 uM after 48 hrs by Annexin V-FITC/propidium iodide staining-based flow cytometric analysis (reference value: 0.1%); format: functional
PC-3 [17] = experiment: Induction of apoptosis in human PC3 cells assessed as late apoptotic cells at 2 uM after 48 hrs by Annexin V-FITC/propidium iodide staining-based flow cytometric analysis (reference value: 9.3%); format: functional
PC-3 [18] = experiment: Induction of apoptosis in human PC3 cells assessed as necrotic cells at 1 uM after 48 hrs by Annexin V-FITC/propidium iodide staining-based flow cytometric analysis (reference value: 0.1%); format: functional
PC-3 [19] = experiment: Induction of apoptosis in human PC3 cells assessed as early apoptotic cells at 2 uM after 48 hrs by Annexin V-FITC/propidium iodide staining-based flow cytometric analysis (reference value: 12.4%); format: functional
PC-3 [20] = experiment: Induction of apoptosis in human PC3 cells assessed as viable cells at 3 uM after 48 hrs by Annexin V-FITC/propidium iodide staining-based flow cytometric analysis (reference value: 78.2%); format: functional; details: PC-3, 48 h, read-out: Activity
PC-3 [21] = experiment: Induction of apoptosis in human PC3 cells assessed as viable cells at 4 uM after 48 hrs by Annexin V-FITC/propidium iodide staining-based flow cytometric analysis (reference value: 78.2%); format: functional; details: PC-3, 48 h, read-out: Activity
PC-3 [22] = experiment: Induction of apoptosis in human PC3 cells assessed as early apoptotic cells at 1 uM after 48 hrs by Annexin V-FITC/propidium iodide staining-based flow cytometric analysis (reference value: 12.4%); format: functional
PC-3 [23] = experiment: Induction of mitochondrial membrane potential loss in human PC3 cells at 3 uM after 24 hrs by JC-1 staining-based flow cytometric analysis (reference value: 50.5%); format: functional
PC-3 [24] = experiment: Induction of autophagy in human PC3 cells assessed as increase in LC3-2 expression level by Western blot analysis; format: functional, cell-based; summary of the method: as §2
PC-3 [25] = experiment: Induction of autophagy in human PC3 cells assessed as decrease in P62 protein level at 1 uM by Western blot analysis; format: functional, cell-based; summary of the method: as §2
PC-3 [26] = experiment: Induction of apoptosis in human PC3 cells assessed as late apoptotic cells at 4 uM after 48 hrs by Annexin V-FITC/propidium iodide staining-based flow cytometric analysis (reference value: 9.3%); format: functional
PC-3 [27] = experiment: Induction of apoptosis in human PC3 cells assessed as necrotic cells at 4 uM after 48 hrs by Annexin V-FITC/propidium iodide staining-based flow cytometric analysis (reference value: 0.1%); format: functional

Q: `CCCCCCCCCCCCCC[C@@H]1OC[C@H](N)[C@@H]1O` [PACHASTRISSAMINE] was tested. Which IC50 (A549) did it give?
A: 1.87 µM

Q: What about the IC50 (MCF7) of the same compound?
A: 2.33 µM

Q: What about the IC50 (PC-3 [1]) of the same compound?
A: 700 nM

Q: And the IC50 (B16-F10)?
A: 0.5 µM

Q: `O=c1[nH]cc(F)c(=O)[nH]1` [FLUOROURACIL] was tested. Which IC50 (A549) did it give?
A: 0.43 µM

Q: And the IC50 (MCF7)?
A: 6.11 µM

Q: And the IC50 (PC-3 [1])?
A: 530 nM

Q: And the IC50 (B16-F10)?
A: 6.29 µM

Q: How did the IC50 (A549) turn out when `CCCCCCCCCCCCCCNC[C@@H]1OC[C@H](N)[C@@H]1O` was run?
A: 2.85 µM

Q: And the IC50 (MCF7)?
A: 0.72 µM

Q: What about the IC50 (PC-3 [1]) of the same compound?
A: 1200 nM

Q: And the IC50 (B16-F10)?
A: 14.3 µM

Q: With `CCCCCCCCCCCCNC[C@@H]1OC[C@H](N)[C@H]1O` as the compound, how does the IC50 (A549) read?
A: 41.1 µM

Q: And the IC50 (MCF7)?
A: 12.6 µM

Q: And the IC50 (PC-3 [1])?
A: 2380 nM

Q: What about the IC50 (B16-F10) of the same compound?
A: 58.1 µM

Q: Which IC50 (A549) does the source give for `CCCCCCCCCCCNC[C@@H]1OC[C@H](N)[C@H]1O` here?
A: 9.65 µM

Q: What about the IC50 (MCF7) of the same compound?
A: 13.1 µM

Q: And the IC50 (PC-3 [1])?
A: 10000 nM

Q: What about the IC50 (B16-F10) of the same compound?
A: 88.8 µM

Q: With `CCCCCCCCCCCCNC[C@@H]1OC[C@H](N)[C@@H]1O` as the compound, how does the IC50 (A549) read?
A: 5.87 µM

Q: And the Activity (PC-3 [2])?
A: 15.7%

Q: And the Activity (PC-3 [3])?
A: 69.1%

Q: And the viability at 2 µM (PC-3 [4])?
A: 87.7%

Q: And the Activity (PC-3 [5])?
A: 3%

Q: And the Activity (PC-3 [6])?
A: 78.6%

Q: What about the Activity (PC-3 [7]) of the same compound?
A: Dose-dependent effect

Q: And the Activity (PC-3 [8])?
A: 56%

Q: And the Activity (PC-3 [9])?
A: 9.3%

Q: What about the Activity (PC-3 [10]) of the same compound?
A: Tde

Q: What about the viability at 1 µM (PC-3 [11]) of the same compound?
A: 89.2%

Q: What about the Activity (PC-3 [12]) of the same compound?
A: 0.3%

Q: And the Activity (PC-3 [13])?
A: 93%

Q: What about the Activity (PC-3 [14]) of the same compound?
A: Active

Q: And the IC50 (MCF7)?
A: 1.8 µM

Q: And the IC50 (PC-3 [1])?
A: 850 nM

Q: What about the Activity (PC-3 [15]) of the same compound?
A: 8%

Q: What about the Activity (PC-3 [16]) of the same compound?
A: 0.6%

Q: What about the Activity (PC-3 [17]) of the same compound?
A: 9.6%

Q: And the Activity (PC-3 [18])?
A: 0.2%

Q: And the Activity (PC-3 [19])?
A: 2.3%

Q: And the viability at 3 µM (PC-3 [20])?
A: 80.8%

Q: What about the viability at 4 µM (PC-3 [21]) of the same compound?
A: 8.5%

Q: What about the Activity (PC-3 [22]) of the same compound?
A: 2.6%

Q: What about the Activity (PC-3 [23]) of the same compound?
A: 88.2%

Q: And the Activity (PC-3 [24])?
A: Dose-dependent effect

Q: And the Activity (PC-3 [25])?
A: Active

Q: What about the IC50 (B16-F10) of the same compound?
A: 10.7 µM

Q: What about the Activity (PC-3 [26]) of the same compound?
A: 81.9%

Q: And the Activity (PC-3 [27])?
A: 0.2%

Q: How did the IC50 (A549) turn out when `CCCCCCCCNC[C@@H]1OC[C@H](N)[C@@H]1O` was run?
A: > 128 µM

Q: And the IC50 (MCF7)?
A: 96.6 µM

Q: What about the IC50 (PC-3 [1]) of the same compound?
A: 13800 nM

Q: And the IC50 (B16-F10)?
A: > 128 µM

Q: How did the IC50 (A549) turn out when `CCCCCCCNC[C@@H]1OC[C@H](N)[C@@H]1O` was run?
A: > 128 µM

Q: And the IC50 (MCF7)?
A: > 128 µM

Q: And the IC50 (PC-3 [1])?
A: 22400 nM

Q: And the IC50 (B16-F10)?
A: > 128 µM
